Source: ChEMBL document CHEMBL4004836, “Design, synthesis and anticancer properties of IsoCombretaQuinolines as potent tubulin assembly inhibitors” (Eur J Med Chem, 2017)
Active and inactive are the calls of the source. The rule behind the calls is not given here.

Legend:
A549 [1] = assay: Cytotoxicity against human A549 cells assessed as decrease in cell growth after 72 hrs by resazurin dye-based fluorimetric method; format: functional; conditions: A549, 72 h
How it was run: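 A549 grown in DMEM (4.5 g/L glucose, 10% FCS, 1% glutamine), 37 °C, 5% CO2. Seeded 5 × 10^3 cells/well, compound in DMSO (<0.1%) added after 24 h, 72 h exposure. Resazurin (CellTiter-Blue) for 2 h, fluorescence ex 560/em 590 nm. IC50 = concentration halving fluorescence versus untreated cells. Triplicate; mean of three experiments.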

HCT-116 = assay: Cytotoxicity against human HCT116 cells assessed as decrease in cell growth after 72 hrs by resazurin dye-based fluorimetric method; format: functional; conditions: HCT-116, 72 h
How it was run: (§1)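 Lines grown in RPMI 1640 with 10% FCS and 1% glutamine, 37 °C, 5% CO2. K562R is a doxorubicin-resistant K562 line. Seeded 5 × 10^3 cells/well, compound in DMSO (<0.1%) added after 24 h, then 72 h exposure. Resazurin for 2 h, fluorescence ex 560/em 590 nm. IC50 from 50% fluorescence drop versus untreated cells. Triplicate, averaged.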

K-562R = assay: Cytotoxicity against human K562R cells assessed as decrease in cell growth after 72 hrs by resazurin dye-based fluorimetric method; format: functional; how it was run: as §1
[2] = Cytotoxicity against human U87 cells assessed as decrease in cell growth after 72 hrs by resazurin dye-based fluorimetric method; format: functional, U-87MG ATCC; conditions: U-87 MG; how it was run: as §1
[3] = Inhibition of sheep brain tubulin assembly by DAPI staining-based fluorimetric method; parameters: species or system Ovis aries
How it was run: (§2)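 Sheep brain tubulin purified by two assembly-disassembly cycles, about 2-3 mg/mL in 0.1 M MES, 0.5 mM MgCl2, 1 mM EGTA, 1 mM GTP, pH 6.6. Assembly followed by DAPI fluorescence at 37 °C. IC50 = concentration halving maximum assembly rate versus no compound. Single-point values given as % inhibition at 100 µM. Mean of three experiments.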

K562 = assay: Cytotoxicity against human K562 cells assessed as decrease in cell growth after 72 hrs by resazurin dye-based fluorimetric method; format: functional; conditions: K562, 72 h; how it was run: as §1
Ovis aries = species on record: Ovis aries; assay: Inhibition of sheep brain tubulin assembly at 100 uM by DAPI staining-based fluorimetric method relative to control; how it was run: as §2
A549 [4] = assay: Induction of microtubule network fragmentation in human A549 cells after 24 hrs by DAPI staining-based inverted microscopic method; format: cell-based
How it was run: (§3)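 A549 cells on chamber slides, 24 h with or without compound. Fixed in 2% paraformaldehyde for 30 min, permeabilized with 0.25% Triton X-100, blocked with 1% BSA/10% goat serum. Mouse anti-β-tubulin overnight at 4 °C, then Alexa 647 secondary with Hoechst 33258 for 2 h, Alexa 488 phalloidin for F-actin. Imaged by inverted microscope, 60X oil objective.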

A549 [5] = assay: Disruption of microtubule network organization in human A549 cells assessed as decrease in mitotic spindle formation after 24 hrs by DAPI staining-based inverted microscopic method; format: cell-based; how it was run: as §3
A549 [6] = assay: Cell cycle arrest in human A549 cells assessed as accumulation at G2/M phase at 10 nM after 24 hrs by propidium iodide staining-based flow cytometric method; format: functional
How it was run: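 Exponentially growing A549 cells exposed for 24 h to 0.5, 1, 5 or 10 nM, with DMSO alone as control. DNA content read by propidium iodide staining and flow cytometry to give the cell-cycle profile.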

| Compound | IC50 [3] [nM] | inhibition (Ovis aries) [%] | IC50 (A549 [1]) [nM] | IC50 (HCT-116) [nM] | IC50 (K-562R) [nM] | IC50 [2] [nM] | IC50 (K562) [nM] | Activity (A549 [4]) | Activity (A549 [5]) | Activity (A549 [6]) |
| --- | --- | --- | --- | --- | --- | --- | --- | --- | --- | --- |
| C=C(c1ccc(OC)cc1)c1cc(C(F)(F)F)nc2ccccc12 | – | – | – | – | – | 21.7 | – | – | – | – |
| C=C(c1ccc(OC)c(O)c1)c1cc(OC)c(OC)c(OC)c1 | 2000 | – | 8.2 | – | 1.1 | 7.8 | 0.8 | – | – | – |
| C=C(c1ccc(OC)cc1)c1nc(C)nc2ccccc12 | – | – | – | – | – | 40 | – | – | – | – |
| C=C(c1ccc(OC)c(O)c1)c1nc(C)nc2ccccc12 | 600 | – | – | – | – | 6.1 | – | – | – | – |
| C=C(c1ccc(OC)cc1)c1nc2ccccc2nc1C | – | 24 | – | – | – | 690 | – | – | – | – |
| C=C(c1ccc(OC)c(O)c1)c1cc(C)nc2ccccc12 | 3900 | – | 0.4 | 0.9 | 2.4 | 1.5 | 1.8 | Dose-dependent effect | Dose-dependent effect | Active |
| C=C(c1ccc(OC)c(F)c1)c1cc(C)nc2ccccc12 | 2200 | – | 9.5 | 9.6 | 2.4 | 4 | 5 | – | – | – |

Second part, led by results:

| IC50 [3] [nM] | inhibition (Ovis aries) [%] | Compound | IC50 (A549 [1]) [nM] | IC50 (HCT-116) [nM] | IC50 (K-562R) [nM] | IC50 [2] [nM] | IC50 (K562) [nM] | Activity (A549 [4]) | Activity (A549 [5]) | Activity (A549 [6]) |
| --- | --- | --- | --- | --- | --- | --- | --- | --- | --- | --- |
| 1100 | – | C=C(c1ccc(OC)cc1)c1cc(C)nc2ccccc12 | 18.5 | 3 | 0.7 | 21 | 17 | – | – | – |
| 23800 | – | C=C(c1ccc(OC)cc1)c1cc(C(N)=O)nc2ccccc12 | – | – | – | 240 | – | – | – | – |
| 7200 | – | COc1ccc(C(=O)c2cc(C)nc3ccccc23)cc1 | – | 130 | 52 | 25 | 139 | – | – | – |
| 17100 | – | C=C(c1ccc(OC)cc1)c1cc(C)cc2ccccc12 | – | – | – | 140 | – | – | – | – |
| 1900 | – | COc1ccc(C(=CC#N)c2cc(C)nc3ccccc23)cc1 | 79 | 13.2 | 6.6 | 0.25 | 17 | – | – | – |
| – | 29 | C=C(c1ccc(OC)cc1)c1cc(C(=O)O)nc2ccccc12 | – | – | – | 75 | – | – | – | – |
| – | 53 | C=C(c1ccc(OC)cc1)c1nc(C)cc2ccccc12 | – | – | – | 300 | – | – | – | – |
| 1100 | – | C=C(c1ccc(OC)cc1)c1cc(C#N)nc2ccccc12 | 50 | 1.6 | 0.9 | 1 | 9 | – | – | – |
| 3900 | – | C=C(c1ccc(OC)cc1)c1cc(C(=O)OC)nc2ccccc12 | – | 160 | 18 | 2.3 | 88 | – | – | – |
| 14300 | – | C=C(c1ccc(OC)cc1)c1cc(CO)nc2ccccc12 | – | – | – | 390 | – | – | – | – |
